Source: PubChem BioAssay
An excerpt weighted towards active compounds, which were near 9.3% of everything screened.
PostGolgi ctrl: yeast control strain growth, post-Golgi counter-screen; efflux-deficient yeast background strain, growth absorbance A615, 16 h; inhibition, % at 10 µM; hit rate 5% among 98,000; AID 738
E coli WT exp: growth inhibitors of E. coli BW25113 wild type. OD600 absorbance. growth inhibition, % at 100 µM. hit rate 0.15% among 98,000;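 active means growth inhibition above about 50% at one test dose, limit read from the data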;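 further: growth measured after 20 h incubation at 37 °C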
D1 allo mod: allosteric modulators of human D1 dopamine receptor. P21728. HEK293 D1, CRE-luciferase, dopamine EC30 potentiation; actives deviate in either direction. B-score at 10 µM. hit rate 5.9% among 58,000;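 active means luminescence count or its row- and column-corrected plate score outside the 99.7% band of the plate's sample wells, on either side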
DAT uptake mod: changed human dopamine transporter uptake under cocaine IC80 | LLC-PK1 hDAT cells, [14C]-dopamine uptake with cocaine IC80; actives deviate in either direction | B-score at 10 µM | hit rate 1.3% among 110,000 | AID 449768;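 active means Z score or B-score, a plate-position-corrected score, falls beyond the plate's 99.7% confidence bounds, in either direction; inactive means both scores lie inside the 99.7% bounds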
Target sequence (Q01959 whole entry, looked up): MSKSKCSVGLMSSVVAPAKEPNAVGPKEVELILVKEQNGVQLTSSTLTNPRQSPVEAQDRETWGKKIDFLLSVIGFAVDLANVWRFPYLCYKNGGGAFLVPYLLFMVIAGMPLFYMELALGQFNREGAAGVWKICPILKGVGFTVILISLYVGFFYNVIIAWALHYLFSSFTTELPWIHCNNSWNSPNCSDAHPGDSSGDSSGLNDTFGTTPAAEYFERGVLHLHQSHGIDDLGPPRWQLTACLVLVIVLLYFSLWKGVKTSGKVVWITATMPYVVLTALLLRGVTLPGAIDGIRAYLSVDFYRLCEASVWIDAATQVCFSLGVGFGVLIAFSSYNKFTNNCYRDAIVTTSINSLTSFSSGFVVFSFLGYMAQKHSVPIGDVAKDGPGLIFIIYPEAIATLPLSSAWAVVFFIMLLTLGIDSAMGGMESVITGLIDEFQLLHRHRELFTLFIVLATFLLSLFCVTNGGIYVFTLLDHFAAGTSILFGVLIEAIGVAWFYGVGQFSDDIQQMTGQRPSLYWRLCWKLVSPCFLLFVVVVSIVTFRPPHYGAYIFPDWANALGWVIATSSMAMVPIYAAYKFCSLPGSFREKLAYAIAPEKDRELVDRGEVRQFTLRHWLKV
tolC growth inh: growth inhibitors of E. coli BW25113 tolC mutant. OD615. growth inhibition, % at 10 µM (by protocol). hit rate 2.2% among 65,000. AID 573;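 active means growth inhibition at or above a cutoff equal to the mean over every tested compound plus 3 SD, cut at about 60% in these data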;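 further: growth measured after 20 h incubation at 37 °C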
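signal = optical density read at 615 nm | test system = E. coli ΔtolC::kan strain BW25113 | timing = 20 h compound exposure of bacteria at 37 °C | buffer or medium = LB medium plus 50 µg/mL kanamycin | compound dosing = 10 µM final, single dose | evaluation = % inhibition of E. coli growth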
PostGolgi yeast: growth inhibition of a yeast mutant, post-Golgi transport screen | inhibition, % at 10 µM | post-Golgi transport phenotypic cell assay | hit rate 0.9% among 98,000;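 further: yeast cells grown in 1536-well plates; yeast grown about 18 h at 30C before absorbance read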
D1 PAM confirm: confirmation of human D1 dopamine receptor allosteric modulators | hit rate 88% among 2,200 | HEK293 D1 CRE-luciferase, dopamine EC30 potentiation; stronger effect = higher value | shares compounds with D1 allo mod | luminescence at 10 µM;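 active means luminescence in either of two replicates above the same-plate mean plus 3 SD of the low-dose dopamine control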
D1 ag no DA: secondary test of D1 modulators: activity without dopamine | shares compounds with D1 allo mod | HEK293 D1 CRE-luciferase, luminescence, no dopamine; stronger effect = higher value | AID 646 | hit rate 0.8% among 1,900 | luminescence at 10 µM; in the data active means luminescence above about 3900
Isoprot counter: alters isoproterenol CRE-luciferase response in HEK293 cells; AID 647; HEK293 D1 CRE-luciferase, isoproterenol EC30 counter-screen; hit rate 63% among 2,200; calls only at 10 µM; shares compounds with D1 allo mod;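 active means luminescence in either replicate above plate mean of wells with a partly effective reference agonist dose plus 3 SD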;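 further: isoproterenol raises cAMP through native beta-adrenoceptor Gs so signal bypasses D1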
Hits are given with their value; - = inactive; . = not tested or not shown; + = active, no number. Unless noted, no stated cut-off is given here; in the data, active means inhibition above about 30%; inactive means the rest.

SMILES | PostGolgi ctrl | E coli WT exp | D1 allo mod | DAT uptake mod | tolC growth inh | PostGolgi yeast | D1 PAM confirm | D1 ag no DA | Isoprot counter
CCOC(=O)c1ccc(CSc2nnc(N)s2)cc1 | - | - | 3.7 | - | - | - | 10844 | . | +
CCNC(=O)c1c(O)c2ccccc2[nH]c1=O | - | - | 11 | - | - | - | 15428 | . | +
Nc1nnc(SCc2cccnc2)s1 | - | - | - | - | - | - | . | . | .
COc1cc(OC)cc(-c2nc3ccccc3s2)c1 | - | - | . | - | . | - | . | . | .
CCSc1nc2cc(OC)c(OC)cc2c(=O)n1CC | - | - | 11 | - | - | - | 13604 | - | +
CCOc1ccc(C(C)=O)cc1COc1ccc(-n2cnnn2)cc1 | - | - | 5.9 | - | - | - | 15484 | - | +
COc1ccc(/C(O)=C2/C(=O)C(=O)N(CC3CCCO3)C2c2cccc(OC)c2)cc1 (stereo not drawn) | - | - | - | - | 100 | - | . | . | .
N#Cc1cc2c(nc1SCc1cccnc1)CCCC2 | - | - | 9.6 | - | - | - | 12820 | - | +
CCC(=O)Nc1ccc2c(c1)nc(CN1CCN(C(C)=O)CC1)n2C | - | - | . | - | . | - | . | . | .
COc1cccc(-c2cc(C(F)(F)F)n3nc(N)nc3n2)c1 | - | - | 7.26 | - | - | - | 15000 | - | +
c1ccc(-c2nc3ccccc3c3nncn23)cc1 | - | - | 7.2 | . | - | - | 7952 | - | -
CCOc1ccc(-c2nnn(CC(=O)NCc3ccc(OC)cc3)n2)cc1OCC | - | - | 5.3 | - | - | - | 6444 | - | -
Cc1cc(SCC#N)n2nc(C)c(-c3ccccc3)c2n1 | - | - | 14 | - | 61 | - | 14516 | - | +
CCSc1nc2ccc(OC)cc2cc1C#N | . | . | . | - | . | . | . | . | .
COC(=O)C1C(=O)C2=C(CC1C)NC(C)=C(C(=O)OCCOc1ccccc1)C2c1ccc(C)o1 (stereo not drawn) | - | - | - | - | - | - | . | . | .
O=C(c1ccc2c(c1)OCO2)N1CCC2(CC1)Oc1ccc(Cl)cc1C(=O)C21CC(c2ccccc2)=NO1 (stereo not drawn) | . | . | . | - | . | . | . | . | .
NC(=O)c1cc(Br)cc2c3c([nH]c12)CCCC3 | 78 | - | 3.9 | - | - | - | 11200 | - | +
COc1cc2c(cc1OC)C(C(=O)NCCN1CCOCC1)C1c3ccccc3CCN1C2=O (stereo not drawn) | - | - | - | - | - | - | . | . | .
CC(=O)c1nn(-c2cccc(Cl)c2)cc1C(=O)c1ccco1 | - | - | 4.3 | - | - | - | 12508 | - | -
COc1ccc(C(=O)OCCNC(=O)c2c(Cl)nc3ccccn23)cc1 | 36 | - | 5.1 | - | - | - | 13996 | - | +
CC(C)NC(=O)c1cc2nc(-c3ccco3)cc(C(F)(F)F)n2n1 | - | - | . | - | . | - | . | . | .
COc1ccc(-c2cc(C(F)(F)F)n3nc(C)cc3n2)cc1 | - | - | 12.1 | - | - | - | 9368 | - | +
CS(=O)(=O)N(CCc1ccccc1)CC(=O)NCc1cccnc1 | - | - | - | - | - | - | . | . | .
C=CCOc1ccc(C2/C(=C(\O)c3ccc(F)cc3)C(=O)C(=O)N2CCCN(C)C)cc1 (stereo not drawn) | - | - | - | - | - | - | . | . | .
COc1cc2c(cc1OC)C(=NCCC(=O)O)NC(C)(C)C2 | . | . | - | . | - | . | . | . | .
SMILES | PostGolgi ctrl | E coli WT exp | D1 allo mod | DAT uptake mod | tolC growth inh | PostGolgi yeast | D1 PAM confirm | D1 ag no DA | Isoprot counter
COc1ccc(-c2ccc(S(=O)(=O)N3CCOCC3)cc2)cc1 | - | - | - | - | - | - | . | . | .
O=c1c2ccccc2n(Cc2ccc(F)cc2)c(=O)n1C1CCCC1 | - | - | 4.9 | - | 76 | - | 9856 | - | +
COc1cc2c(cc1OC)C(c1ccc(-c3ccc(Cl)cc3Cl)o1)=NCC2 | - | - | . | . | . | - | . | . | .
CCOc1ccccc1NC(=O)CN1CCC(NC(=O)c2ccccc2)CC1 | - | - | . | - | . | - | . | . | .
CCOC(=O)c1c(C)c2c(n1C)CCC/C2=N\O | - | - | 6.5 | - | - | - | 9680 | - | +
O=C(Nc1ccc2c(c1)OCCO2)C1CCC1 | - | - | - | - | - | - | . | . | .
CC(=O)c1nn(-c2ccc(Br)cc2)cc1C(=O)c1ccco1 | . | . | . | - | . | . | . | . | .
Cn1cc(Br)c(C(=O)NC2CCCCC2)n1 | - | - | - | - | - | - | . | . | .
Clc1ccc(-n2cccc2/C=N/n2cnnc2)cc1 | - | - | . | - | . | - | . | . | .
CCOC(=O)C1=CN(c2cccc(F)c2)C=C(C(=O)OCC)C1c1cc(OC)c(O)c([N+](=O)[O-])c1 | - | - | . | - | . | - | . | . | .
Cc1ccc(CC(=O)N2CCC(c3nc4c(nnn4Cc4ccccc4)c(=O)[nH]3)CC2)cc1 | - | - | 4.86 | - | - | - | - | - | -
COc1cccc(-c2nnc3sc(-c4ccccc4)nn23)c1 | . | . | . | - | - | . | . | . | .
CCc1nc(NC(C)C)c2oc3ccccc3c2n1 | - | - | 22 | - | - | - | 7576 | . | +
Nn1c(=O)c2ccccc2n2c(SCc3ccc(C(F)(F)F)cc3)nnc12 | - | - | . | - | . | - | . | . | .
CC1(C)Cc2c(C#N)c(NCCCO)nc(-c3ccccc3)c2CO1 | 85 | - | 5.8 | - | - | - | 11280 | - | +
O=C(CSc1nccn1Cc1ccccc1)NCc1ccccc1 | - | - | . | - | . | - | . | . | .
Cc1nn(C)cc1/C=N/NC(=O)C(C)(C)Oc1ccc(Cl)cc1 | - | - | . | - | . | - | . | . | .
CCn1c(CNC(=O)COC)nc2ccccc21 | - | - | - | - | - | - | . | . | .
Cc1ccc2c(CC(=O)Nc3sccc3C(N)=O)coc2c1 | - | - | - | . | - | - | . | . | .
COC(=O)c1ccccc1NC(=O)C(CCS(C)(=O)=O)NC(C)=O (stereo not drawn) | - | - | - | - | - | - | . | . | .
c1ccc(N2CCN(Cc3cn4cccnc4n3)CC2)cc1 | - | - | - | - | - | - | . | . | .
COCCCNC(=O)CCN1C(=O)COc2ccccc21 | - | - | - | - | - | - | . | . | .
COc1ccc(CCN2CC(C#N)=C3c4cc(OC)c(OC)cc4CCN3C2)cc1OC | - | - | 5 | 3.4 | - | - | 14004 | - | +
Cc1nc(SCCO)c2oc3ccccc3c2n1 | - | - | 7.3 | - | - | - | 10060 | . | +
COc1ccc(-c2oc3ncnc(NCCCN4CCOCC4)c3c2-c2ccc(OC)cc2)cc1 | - | - | - | - | - | - | . | . | .
